Numbering of substitutions follows the chain as printed. Activity calls are given as the source filed them. The rule behind the calls is not given here.

In general, Tm refers to the temperature at which the thermal transition is half complete.

The target in assay [1] is T1, Tyrosine-protein phosphatase non-receptor type 11 (Homo sapiens) (UniProt Q06124).
T1 sequence (whole entry): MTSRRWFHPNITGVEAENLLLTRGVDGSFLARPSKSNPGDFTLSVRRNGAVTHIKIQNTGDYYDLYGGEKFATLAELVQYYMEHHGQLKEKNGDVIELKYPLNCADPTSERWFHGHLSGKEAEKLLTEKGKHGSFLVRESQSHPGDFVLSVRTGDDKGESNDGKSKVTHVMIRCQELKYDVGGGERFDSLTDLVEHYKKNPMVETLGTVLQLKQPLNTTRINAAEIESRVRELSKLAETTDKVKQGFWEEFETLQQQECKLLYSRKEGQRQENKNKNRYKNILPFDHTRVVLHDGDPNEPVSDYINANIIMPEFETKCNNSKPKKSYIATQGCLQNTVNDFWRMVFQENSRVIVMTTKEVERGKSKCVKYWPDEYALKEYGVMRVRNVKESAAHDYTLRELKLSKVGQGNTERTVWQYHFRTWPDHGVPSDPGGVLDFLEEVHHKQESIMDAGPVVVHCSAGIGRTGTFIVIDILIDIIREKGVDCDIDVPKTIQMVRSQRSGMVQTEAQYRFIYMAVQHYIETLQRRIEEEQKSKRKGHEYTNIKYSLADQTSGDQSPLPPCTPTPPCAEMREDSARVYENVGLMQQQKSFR
Nature of the assay: Binding affinity to full length wild type GST-tagged SHP2 (unknown origin) luminescence spectrometry-based quenching assay. The essentials: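 Intrinsic fluorescence quenching of full-length WT GST-SHP2 held at 3.0 µM in 20 mM Tris-HCl pH 7.5 while compound concentration is increased. Excitation 295 nm, emission 360–500 nm. Compound-alone fluorescence subtracted; intensities are relative. Triplicates shown from one of three repeats.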

In assay [2] the target is T1, Tyrosine-protein phosphatase non-receptor type 11 (Homo sapiens). As to the kind of experiment: Binding affinity to His-tagged SHP2 (unknown origin) assessed as melting temperature at 60 uM measured every 50 secs by thermal shift assay (reference value: 43.5 +/- 0.95 degC).
Assay [3] shares this target. Nature of the assay: Binding affinity to His-tagged SHP2 (unknown origin) assessed as melting temperature at 10 uM measured every 50 secs by thermal shift assay (reference value: 43.5 +/- 0.95 degC).
In assay [4] the target is T2, Tyrosine-protein phosphatase non-receptor type 11 (Mus musculus) (UniProt P35235).
T2 sequence (whole entry): T1 sequence (whole entry) with M450V, A550V, K590R
As to the kind of experiment: Inhibition of SHP2 in mouse Ba/F3 cells assessed as reduction in IL3-stimulated ERK phosphorylation pretreated for 4 hrs followed by IL3 stimulation and measured after 5 to 60 mins by Western blot analysis. The class given is cell-based. The method, boiled down: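 Ba/F3 cells starved overnight in serum- and cytokine-free RPMI1640. Treated with 20 µM compound for 4 h, then IL-3 (2 ng/mL) for the indicated times. RIPA lysates (50 µg) immunoblotted for p-Erk, p-Akt, p-Jak2 and p-Stat5, then reprobed for total proteins. Representative of three experiments.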
(Immunoblotting shows a protein as a band on a membrane.)

The test system of assay [5] is T3, Tyrosine-protein phosphatase non-receptor type 11 (Homo sapiens), Q06124 [E76K].
T3 sequence (whole entry): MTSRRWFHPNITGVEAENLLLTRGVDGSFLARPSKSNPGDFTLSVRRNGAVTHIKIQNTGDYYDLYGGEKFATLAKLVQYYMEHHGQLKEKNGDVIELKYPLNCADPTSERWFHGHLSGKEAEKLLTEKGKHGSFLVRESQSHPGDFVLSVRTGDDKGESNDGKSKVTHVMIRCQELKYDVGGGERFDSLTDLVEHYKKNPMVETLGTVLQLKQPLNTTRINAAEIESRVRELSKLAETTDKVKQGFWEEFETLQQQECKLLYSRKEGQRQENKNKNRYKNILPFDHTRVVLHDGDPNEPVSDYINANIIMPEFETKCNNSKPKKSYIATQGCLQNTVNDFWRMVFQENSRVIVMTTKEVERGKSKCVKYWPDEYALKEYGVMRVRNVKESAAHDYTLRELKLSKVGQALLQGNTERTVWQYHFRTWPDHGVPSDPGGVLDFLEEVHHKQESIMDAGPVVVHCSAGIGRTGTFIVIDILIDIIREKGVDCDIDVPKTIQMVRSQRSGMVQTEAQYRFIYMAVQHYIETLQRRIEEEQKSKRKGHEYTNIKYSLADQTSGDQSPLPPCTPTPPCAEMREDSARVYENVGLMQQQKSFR
As to the kind of experiment: Inhibition of Ptpn11 E76K mutant in bone marrow cells isolated from JMML patient assessed as inhibition of GM-CSF-induced colony forming units at 1.25 to 5 uM after 14 days by inverted microscopy. The class given is cell-based. The method, boiled down: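 JMML patient splenocytes, marrow or blood cells (PTPN11 E76K/+), 5×10⁴ cells/mL, with healthy apheresis controls. Plated in 0.9% methylcellulose IMDM with 30% FBS, glutamine, β-mercaptoethanol and GM-CSF 1.0 ng/mL, plus compound or DMSO. Myeloid colonies counted at 14 days, 37 °C, 5% CO2, normalized to DMSO.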

The target of assay [6] is T1, Tyrosine-protein phosphatase non-receptor type 11 (Homo sapiens). Nature of the assay: Mixed type inhibition of human wild-type full length SHP2 assessed as substrate [Et] at 20 uM using H-Glu-Phe-pTyr-Ala-Glu-Val-Gly-Arg-Ser-Pro-Pro-Asp-Pro-Ala-Lys as substrate by Lineweaver-Burk plot analysis (reference value: 0.029 uM).
Another assay concerns NCI-H661. As to the kind of experiment: Induction of cell cycle arrest in human NCI-H661 cells at 10 to 20 uM after 24 hrs by propidium iodide-staining based FACS analysis. The class given is functional. The essentials: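 H661 cells treated with 0, 10 or 20 µM for 24 h; cell cycle profile by propidium iodide staining and FACS. Profiles are representative of three independent experiments.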
Background: A flow cytometer gives signals particle by particle.

Assay [7] addresses T1, Tyrosine-protein phosphatase non-receptor type 11 (Homo sapiens). Nature of the assay: Binding affinity to His-tagged SHP2 (unknown origin) assessed as melting temperature at 5 uM measured every 50 secs by thermal shift assay (reference value: 43.5 +/- 0.95 degC).

On to `CCOc1cc(O)c(C(=O)/C=C/c2ccc(Cl)cc2Cl)cc1CN1CCC=C(n2c(=O)[nH]c3ccccc32)C1`, for which the Activity entry was “Dose-dependent effect” in assay [1] and 0.029 µM in assay [6]. The melting temperature (Tm) was determined as 48.2 °C in assay [2], 47.2 °C in assay [3] and 46.3 °C in assay [7]. In assay [4], the inhibition result is “Dose-dependent effect”. The inhibition result in assay [5] was “Active”. The outcome with NCI-H661 was Active.

(Values after ChEMBL document CHEMBL4422612, “Small Molecule Inhibitor that Stabilizes the Autoinhibited Conformation of the Oncogenic Tyrosine Phosphatase SHP2” (J Med Chem, 2019).)
